Holding throughout (assay type): functional
Assay [1] is filed under the species Homo sapiens. The experiment in a line: Sensory evaluation was done for sweetness at a concentration of 550 p.p.m. against compound potency calculated on weight basis. An outline of the steps: (§1)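 Sweetness tasted in solutions held near pH ~7, so carboxylic acids are ionized. Potency is reported two ways: on a weight basis (Pw) and on a molar basis (Pm).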
The species named for assay [2] is Homo sapiens. The experiment in a line: Sensory evaluation was done at a concentration of 550 p.p.m. against other properties. An outline of the steps:
(§2)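 Aqueous sample solutions were tasted at about pH 7, so carboxylic acids were in ionized form.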

Assay [3] is filed under the species Homo sapiens. The experiment in a line: Sensory evaluation was done at a concentration of 550 p.p.m. against property of bitterness. Summed up:
as §2

Assay [4] is filed under the species Homo sapiens. Nature of the assay: Sensory evaluation was done at a concentration of 550 p.p.m. against property of sweetness. An outline of the steps: as §2
The species named for assay [5] is Homo sapiens. Nature of the assay: Sensory evaluation was done for sweetness at a concentration of 550 p.p.m. against compound potency calculated on a molar basis. Summed up:
as §1

The species entered for assay [6] is Homo sapiens. Nature of the assay: Sensory evaluation was done for sweetness at a concentration of 550 p.p.m. against sample intensity relative to 10% sucrose. An outline of the steps:
as §1

The species entered for assay [7] is Homo sapiens. The experiment in a line: Sensory evaluation was done at a concentration of 3000 p.p.m. against other properties. An outline of the steps: (§3)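 Sensory evaluation of the samples in solution at pH ~7, where carboxylic acids are ionized.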
The species entered for assay [8] is Homo sapiens. The experiment in a line: Sensory evaluation was done at a concentration of 3000 p.p.m. against property of bitterness. An outline of the steps: as §3
The species named for assay [9] is Homo sapiens. The experiment in a line: Sensory evaluation was done at a concentration of 3000 p.p.m. against property of sweetness. An outline of the steps: as §3
The species entered for assay [10] is Homo sapiens. The experiment in a line: Sensory evaluation was done for sweetness at a concentration of 3000 p.p.m. against compound potency calculated on weight basis. Summed up:
as §3

The species named for assay [11] is Homo sapiens. The experiment in a line: Sensory evaluation was done for sweetness at a concentration of 3000 p.p.m. against compound potency calculated on a molar basis. Summed up: as §3
For assay [12], the species on record is Homo sapiens. Nature of the assay: Sensory evaluation was done for sweetness at a concentration of 3000 p.p.m. against sample intensity relative to 10% sucrose. Summed up:
as §3

The species entered for assay [13] is Homo sapiens. The experiment in a line: Sensory evaluation was done for sweetness at a concentration of 1000 p.p.m. against compound potency calculated on weight basis. An outline of the steps:
(§4)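 Solutions were tasted at about pH 7. Sweetness potency was expressed two ways: Pw, calculated on a weight basis, and Pm, calculated on a molar basis.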

Assay [14] is filed under the species Homo sapiens. The experiment in a line: Sensory evaluation was done for sweetness at a concentration of 1000 p.p.m. against sample intensity relative to 10% sucrose. Summed up: as §2
For assay [15], the species on record is Homo sapiens. Nature of the assay: Sensory evaluation was done for sweetness at a concentration of 1000 p.p.m. against compound potency calculated on a molar basis. Summed up:
as §4

For assay [16], the species on record is Homo sapiens. The experiment in a line: Sensory evaluation was done at a concentration of 1000 p.p.m. against other properties. An outline of the steps: as §2
Assay [17] is filed under the species Homo sapiens. The experiment in a line: Sensory evaluation was done at a concentration of 1000 p.p.m. against property of bitterness. An outline of the steps:
as §2

For assay [18], the species on record is Homo sapiens. Nature of the assay: Sensory evaluation was done at a concentration of 1000 p.p.m. against property of sweetness. An outline of the steps:
as §2

For assay [19], the species on record is Homo sapiens. The experiment in a line: Sensory evaluation was done for sweetness at a concentration of 650 p.p.m. against compound potency calculated on weight basis. Summed up: as §1
The species named for assay [20] is Homo sapiens. The experiment in a line: Sensory evaluation was done for sweetness at a concentration of 650 p.p.m. against compound potency calculated on a molar basis. Summed up: as §1
For assay [21], the species on record is Homo sapiens. Nature of the assay: Sensory evaluation was done for sweetness at a concentration of 650 p.p.m. against sample intensity relative to 10% sucrose. An outline of the steps:
as §1

The species named for assay [22] is Homo sapiens. The experiment in a line: Sensory evaluation was done at a concentration of 650 p.p.m. against other properties. Summed up: as §2
For assay [23], the species on record is Homo sapiens. The experiment in a line: Sensory evaluation was done at a concentration of 650 p.p.m. against property of bitterness. Summed up:
as §2

Assay [24] is filed under the species Homo sapiens. The experiment in a line: Sensory evaluation was done at a concentration of 650 p.p.m. against property of sweetness. Summed up: as §2
The species entered for assay [25] is Homo sapiens. Nature of the assay: Sensory evaluation was done at a concentration of 500 p.p.m. against other properties. Summed up:
as §2

The species entered for assay [26] is Homo sapiens. The experiment in a line: Sensory evaluation was done at a concentration of 500 p.p.m. against property of bitterness. An outline of the steps:
as §2

Assay [27] is filed under the species Homo sapiens. Nature of the assay: Sensory evaluation was done at a concentration of 500 p.p.m. against property of sweetness. An outline of the steps:
as §2

For assay [28], the species on record is Homo sapiens. Nature of the assay: Sensory evaluation was done for sweetness at a concentration of 500 p.p.m. against compound potency calculated on weight basis. An outline of the steps:
as §1

The species named for assay [29] is Homo sapiens. The experiment in a line: Sensory evaluation was done for sweetness at a concentration of 500 p.p.m. against compound potency calculated on a molar basis. An outline of the steps: as §1
The species entered for assay [30] is Homo sapiens. Nature of the assay: Sensory evaluation was done for sweetness at a concentration of 500 p.p.m. against sample intensity relative to 10% sucrose. An outline of the steps: as §1

As for `C=C1C[C@@]23CC[C@H]4[C@@](C)(CCC[C@@]4(C)C(=O)OC(CCC(=O)[O-])C(=O)O)[C@@H]2CC[C@]1(O[C@@H]1O[C@@H](CO)[C@@H](O)[C@H](O)[C@@H]1O[C@@H]1O[C@@H](CO)[C@@H](O)[C@H](O)[C@@H]1O)C3.[Na+]` (stereo partly specified), the Pw in assay [1] is 160. The Sensory evaluation in assay [2] is given as 10; in assay [3], 2; in assay [4], 84. The Pm in [5] is reported as 380. Moreover, in assay [6], the Ip is recorded as 0.9.
Regarding `CC12CC[C@](C)(C(=O)O)CC1C1=CC(=O)[C@@H]3[C@@]4(C)CC[C@H](O[C@H]5O[C@H](C(=O)O)[C@@H](O)[C@H](O)[C@H]5O[C@@H]5O[C@H](C(=O)O)[C@@H](O)[C@H](O)[C@H]5O)C(C)(C)[C@@H]4CC[C@@]3(C)[C@]1(C)CC2.N` (stereo partly specified), the figures for the Sensory evaluation in assay [7], in [8] and in [9] were 13, 3 and 84, respectively. For the same compound, the Pw in assay [10] was 33. Moreover, the Pm in [11] is 90. For the same compound, in [12], the Ip is 1.
Take `CC1=CC(=O)NS(=O)(=O)O1` [ACESULFAME]: in [13], the Pw is 100. In assay [14], this compound returned an Ip of 1. Moreover, the Pm in assay [15] is given as 55. Besides, the Sensory evaluation was 1 in assay [16], 16 in [17] and 83 in assay [18].
Regarding `C=C1C[C@@]23CC[C@H]4[C@@](C)(CCC[C@@]4(C)C(=O)OCCCP(=O)([O-])O)[C@@H]2CC[C@]1(O[C@@H]1O[C@@H](CO)[C@@H](O)[C@H](O)[C@@H]1O[C@@H]1O[C@@H](CO)[C@@H](O)[C@H](O)[C@@H]1O)C3.[Na+]`, the Pw in assay [19] was 120. Further, in [20], the Pm is listed as 280. Also, the Ip in assay [21] amounted to 0.8. Further, the Sensory evaluation in assay [22] came out at 5; in assay [23] it was 8; in assay [24] it was 87.
Consider `C=C1C[C@@]23CC[C@H]4[C@@](C)(CCC[C@@]4(C)C(=O)O[C@@H]4O[C@H](CO)[C@@H](O)[C@H](O)[C@H]4O)[C@@H]2CC[C@]1(O[C@@H]1O[C@H](CO)[C@@H](O)[C@H](O)[C@H]1O[C@@H]1O[C@H](CO)[C@@H](O)[C@H](O)[C@H]1O)C3` [STEVIOSIDE], for which the Sensory evaluation is recorded as 8 in [25], 30 in assay [26] and 62 in assay [27]. Also, the Pw in assay [28] is 190. Also, the Pm in assay [29] was 440. This compound also showed an Ip in assay [30] of 0.9.
As to `C=C1C[C@@]23CC[C@H]4[C@@](C)(CCC[C@@]4(C)C(=O)OCCCCS(=O)(=O)[O-])[C@@H]2CC[C@]1(O[C@@H]1O[C@@H](CO)[C@@H](O)[C@H](O)[C@@H]1O[C@@H]1O[C@@H](CO)[C@@H](O)[C@H](O)[C@@H]1O)C3.[Na+]`, the Pw in assay [19] was 120. Besides, in [20], the Pm is recorded as 290. The Ip in assay [21] was found to be 0.8. In addition, the figures for the Sensory evaluation in [22], in assay [23] and in assay [24] were 4, 17 and 79, respectively.

(Values after ChEMBL document CHEMBL1123134, “Diterpenoid sweeteners. Synthesis and sensory evaluation of stevioside analogues with improved organoleptic properties” (1985).)
